Key:
MS2 coat protein [1] = experiment: apparent Kd, MS2 coat protein; higher = weaker binding; RNA-MaP array; conditions: designed as: OFF switch for flavin mononucleotide
How it was run: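 Apparent Kd was taken as the median of binding curves fitted cluster by cluster. The designed RNAs were made by transcription of sequenced DNA templates on an Illumina sequencing chip and exposed to fluorescently labeled MS2 coat protein (1.5 nM to 3 μM) at room temperature, with or without input ligand, for 0.8–1.5 h at the lowest and 10–20 min at the highest concentrations. Any design measured on fewer than 10 clusters was left out.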

MS2 coat protein [2] = experiment: apparent Kd, MS2 coat protein; higher = weaker binding; RNA-MaP array; FMN 200 µM where present
How it was run: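 Green signal from SNAP-549-labelled MS2 coat protein was normalised to red-channel RNA signal and to the median Fmax of control clusters. The protein was titrated from 0.7 or 1.5 nM, doubling to 3 µM, without and then with constant ligand, over designs transcribed by stalled E. coli RNA polymerase on Illumina sequencing-chip clusters, in 100 mM Tris-HCl pH 7.5, 80 mM KCl, 4 mM MgCl2, BSA, DTT, yeast tRNA and Tween-20. The apparent Kd is the median of filtered per-cluster binding-curve fits.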

[3] = designed as: OFF switch for flavin mononucleotide, no ligand
[4] = ligand present: flavin mononucleotide, designed as: OFF switch for flavin mononucleotide
[5] = designed as: ON switch for flavin mononucleotide, no ligand
[6] = ligand present: flavin mononucleotide, designed as: ON switch for flavin mononucleotide

Sequence | apparent Kd (MS2 coat protein [2]; [3]) [nM] | apparent Kd (MS2 coat protein [2]; [4]) [nM] | further results
UAGUCGUGGGCAGGAUAUCACUUUAUGCCAAUAUGAGAAGGGCCGGUGACAAGGCGGGCGACCACAUGAGGAUCACCCAUGUAC |  |  | apparent Kd (MS2 coat protein [1]; no ligand): 79.6 nM; apparent Kd (MS2 coat protein [1]; ligand present: flavin mononucleotide): 47.9 nM
GUGGCUAGUGCAGGAUAUUGGCGCGUGUAGUGUCGAGAAGGGCACAUGAGGAUCACCCAUGUGAUCAAUCACUGCUAAGGCCGC | 7.04 | 7.31 | 
GACAAUCUAUCUGAGGAUAUCAUGAAAAAAACAUGAGGAUCACCCAUGUGCAGGAAAACUGCAUAUGAGAAGGCAGAUAGAUUGA |  |  | apparent Kd (MS2 coat protein [2]; [5]): 708 nM; apparent Kd (MS2 coat protein [2]; [6]): 28.7 nM
CCAGAUUUCACAGGAUAUAUUGAUGACAUGAGGAUCACCCAUGUACCGGCAGUAGAAGGGUGAACGCACGUGACCACGUGCGUG |  |  | apparent Kd (MS2 coat protein [2]; [5]): 54.1 nM; apparent Kd (MS2 coat protein [2]; [6]): 14.9 nM
UAAUAAAGUGUGAGGAUAUGCUGGUCGAUAGAUCAGCAGAAGGCACAUGAGGAUCACCCAUGUAAUAUAUUUUA | 57.9 | 247 | 
CGCAUAUAUGUAAGGAUAUCUGCUUCGCAGAGGCAAGAGAAGGUACAUGAGGAUCACCCAUGUAUUUAAGGCGG | 22.6 | 25.6 | 
CGCAUUCCGUAGAAGGGUGACAUGAGGAUCACCCAUGUGCGAGCCGAGGGAGUCAGCGGCUCGCCACAGGAUAUACGGAGCACG |  |  | apparent Kd (MS2 coat protein [2]; [5]): 87.3 nM; apparent Kd (MS2 coat protein [2]; [6]): 84.8 nM
AACUAGUGAGGAUAUACAUGAGGAUCACCCAUGUACGUCGUGGGUAGAAAACAAGUCAGUAGAAGGUGCUAGAC | 157 | 248 | 
UGUGGUGGUUAGGAUAUAAUUAGAGGUUACUCGUUAGAAGGAGCUACAUGAGGAUCACCCAUGUGACUGUCCGC | 29.8 | 35.1 | 
UAGUCGGAGACAGGAUAUGUGACUGCAUAGUGCACAGAAGGGUCUACAUGAGGAUCACCCAUGUCACCGACCACCAAACAACAA |  |  | apparent Kd (MS2 coat protein [2]; [5]): 552 nM; apparent Kd (MS2 coat protein [2]; [6]): 33.3 nM
CGCUACGUUUCGUAGCAGUGUCAUCGAGAAGGCCCUGACAUGAGGAUCACCCAUGUUGUUACAUGGGAGGAUAUCGAUGAUACC |  |  | apparent Kd (MS2 coat protein [2]; [5]): 12.2 nM; apparent Kd (MS2 coat protein [2]; [6]): 5.25 nM
GGCAAUAUGUAGGAUAUCGUAUCGGAAACGAUACGAGAAGGGCAAACAUGAGGAUCACCCAUGUUCUUCAAGCC | 13 | 16.6 | 
AUGCUUCACACAGGAUAUUACAACAUGAGGAUCACCCAUGUACAUGACAUGACGAUCACGCAUGUUAAGAAGGGUGUGAAGCAU | 587 | 449 | 
AUGCAACAUGAGGAUCACCCAUGUGAGGAUAUCGUAUACUACUGUUGCAAUACUUAGACGAGAAGGCACACCGU | 166 | 174 | 
UGUGUGAGACAGGAUAUGCCGGAUAUAUUACUGGUAGAAGGGUCUACAUGAGGAUCACCCAUGUGGCCGGCCGG | 18 | 29.1 | 
UGUGUGUGGGCAGGAUAUGCAUGAAUAUAUAUGAUGUAGUAUGAUGUAACAUGAGGAUCACCCAUGUAGAAGGGCCGGUGUAUG | 133 | 133 | 
CUCAAACAUGAGGAUCACCCAUGUCAGGAUAUGAUACUAUGUACUUCGGUACAUAGUAUCAGAAGGGAUAUGAA | 87.6 | 111 | 
AAAUAACAUGUAGGAUAUGCAGCAUUAACCAUCGCAGAAGGACAUGAGGAUCACCCAUGUGGCGAUACAAUGCAAUAAGGGAAU | 16.2 | 40.7 | 
UGUAUGGACAGAGGAUAUACGGAUAGGAUCUACUAUCUUCCUUAAAUAACAUGAGGAUCACCCAUGUAGAAGGCUGUCCAUACU | 19 | 74.7 | 
CCAGGCUUCGAGAAGGACAUGAGGAUCACCCAUGUGCGUGUAAAACAGCCGUGAGGCUGCAUCAUGUAGGAUAUCGGAGUCUGC | 293 | 88.9 | 
CACUCGUGUCUAGGAUAUGAGUGACAAGCGCGAGAUUUUCUCACCGCUAGCUCAGAAGGAGACAUGAGGAUCACCCAUGUAAGG | 165 | 20.3 | 
